{"data": "Results collected from several papers", "MAL12": "Alpha-glucosidase MAL12 (MAL12, Saccharomyces cerevisiae S288c, UniProt P53341)", "note": "Compare with care: the assays were run in different laboratories."}
{"Structure (SMILES)": "C[C@@H]1O[C@@H](O[C@H]2[C@H](O[C@H]3CC[C@@]4(C)[C@@H](CC[C@]5(C)[C@@H]4CC=C4[C@@H]6CC(C)(C)CC[C@]6(C(=O)O)CC[C@]45C)[C@]3(C)CO)OC[C@H](O)[C@@H]2O)[C@H](O)[C@H](O)[C@H]1O", "target": "MAL12", "assay": "enzyme activity, inhibitor", "IC50 [µM]": 0.6}
{"Structure (SMILES)": "NC(=S)N/N=C/c1cc2ccccc2nc1SCc1cn(CC(=O)Nc2ccc([N+](=O)[O-])cc2)nn1", "target": "MAL12", "assay": "enzyme activity, inhibitor", "IC50 [µM]": 559}
{"Structure (SMILES)": "COc1ccc(NC(=O)Cn2cc(COc3ccc(C(c4c(O)c5ccccc5oc4=O)c4c(O)c5ccccc5oc4=O)cc3OC)nn2)c(OC)c1", "target": "MAL12", "assay": "enzyme activity, inhibitor, absorbance", "IC50 [µM]": 52}
{"Structure (SMILES)": "Nc1ncnc2c1ncn2[C@@H]1O[C@H](CO)[C@@H](O)[C@H]1O", "target": "Solute carrier family 22 member 6 (SLC22A6, Homo sapiens, UniProt Q4U2R8)", "assay": "transporter uptake, inhibitor, radiometric", "setting": "oocytes", "IC50 [µM]": "> 1000"}
{"Structure (SMILES)": "CC(C)C[C@H](NC(=O)[C@H](Cc1ccccc1)NC(=O)OCc1ccccc1)C(=O)C=O", "target": "Cathepsin S (CTSS, Homo sapiens, UniProt P25774)", "assay": "enzyme activity, inhibitor, fluorescence", "IC50 [µM]": 0.15}
{"Structure (SMILES)": "Cc1cccc(NC(=O)Cn2cc(CSc3nc4ccccc4cc3/C=N/NC(N)=S)nn2)c1C", "target": "MAL12", "assay": "enzyme activity, inhibitor", "IC50 [µM]": 247}
{"Structure (SMILES)": "C[C@@H]1O[C@@H](O[C@H]2[C@H](O[C@H]3CC[C@@]4(C)[C@@H](CC[C@]5(C)[C@@H]4CC=C4[C@@H]6CC(C)(C)CC[C@]6(C(=O)O[C@@H]6O[C@H](CO[C@@H]7O[C@H](CO)[C@@H](O)[C@H](O)[C@H]7O)[C@@H](O)[C@H](O)[C@H]6O)CC[C@]45C)[C@]3(C)CO)OC[C@H](O)[C@@H]2O)[C@H](O)[C@H](O)[C@H]1O", "target": "MAL12", "assay": "enzyme activity, inhibitor", "IC50 [µM]": 1.74}
{"Structure (SMILES)": "COc1cc(C(c2c(O)c3ccccc3oc2=O)c2c(O)c3ccccc3oc2=O)ccc1OCc1cn(CC(=O)Nc2cccc(Cl)c2)nn1", "target": "MAL12", "assay": "enzyme activity, inhibitor, absorbance", "IC50 [µM]": 85.4}
{"Structure (SMILES)": "Cc1ccc2[nH]c(=O)c(CNC3CCCCC3)cc2c1", "target": "Alpha-1A adrenergic receptor (ADRA1A, Homo sapiens, UniProt P35348, I178V)", "assay": "calcium signal, antagonist", "IC50 [µM]": 4.57}
{"Structure (SMILES)": "NC(=S)N/N=C/c1cc2ccccc2nc1SCc1cn(CC(=O)Nc2ccc(Br)cc2)nn1", "target": "MAL12", "assay": "enzyme activity, inhibitor", "IC50 [µM]": 434}
{"Structure (SMILES)": "COc1cc(C(c2c(O)c3ccccc3oc2=O)c2c(O)c3ccccc3oc2=O)ccc1OCc1cn(CC(=O)Nc2ccc(C)cc2)nn1", "target": "MAL12", "assay": "enzyme activity, inhibitor, absorbance", "IC50 [µM]": 41.1}
{"Structure (SMILES)": "C[C@@H]1O[C@@H](O[C@H]2[C@H](O[C@H]3CC[C@@]4(C)[C@@H](CC[C@]5(C)[C@@H]4CC=C4[C@@H]6CC(C)(C)CC[C@]6(C(=O)O[C@@H]6O[C@H](CO[C@@H]7O[C@H](CO)[C@@H](O[C@@H]8O[C@@H](C)[C@H](O)[C@@H](O)[C@H]8O)[C@H](O)[C@H]7O)[C@@H](O)[C@H](O)[C@H]6O)CC[C@]45C)[C@]3(C)CO)OC[C@H](O)[C@@H]2O)[C@H](O)[C@H](O)[C@H]1O", "target": "MAL12", "assay": "enzyme activity, inhibitor", "IC50 [µM]": 1.78}
{"Structure (SMILES)": "Cc1cc([N+](=O)[O-])ccc1NC(=O)Cn1cc(CSc2nc3ccccc3cc2/C=N/NC(N)=S)nn1", "target": "MAL12", "assay": "enzyme activity, inhibitor", "IC50 [µM]": 307}
{"Structure (SMILES)": "C[C@@H]1O[C@@H](O[C@H]2[C@H](O)[C@@H](O)[C@H](OC[C@H]3O[C@@H](OC(=O)[C@]45CCC(C)(C)C[C@H]4C4=CC[C@@H]6[C@@]7(C)CC[C@H](O[C@@H]8OC[C@H](O)[C@H](O)[C@H]8O)[C@@](C)(CO)[C@@H]7CC[C@@]6(C)[C@]4(C)CC5)[C@H](O)[C@@H](O)[C@@H]3O)O[C@@H]2CO)[C@H](O)[C@H](O)[C@H]1O", "target": "MAL12", "assay": "enzyme activity, inhibitor", "IC50 [µM]": 1.65}
{"Structure (SMILES)": "Cc1ccc2oc(=O)cc(NCCO)c2c1", "target": "Alpha-1A adrenergic receptor (ADRA1A, Homo sapiens, UniProt P35348, M292L)", "assay": "calcium signal, antagonist", "IC50 [µM]": 692}
